Assay outcomes: PubChem, several laboratories
HER2 expr 66K: inhibitors of Her2 protein expression, primary screen, SKBR-3 cells, AlphaScreen, 66K library; HER2 level % of control, % at 10 µM; hit rate 0.69% among 65,000; SKBR-3 HER2 protein level, 18-24 h; active compounds read low;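 active = HER2 level under 5% of the carrier-only control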;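 also: 100% = DMSO carrier and 0% = 500 nM PU-H71 HSP90 inhibitor; lower value means stronger loss of Her2 protein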
DUSP1 inh: MKP-1 phosphatase inhibitors, primary screen, biochemical, in vitro; inhibition, %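 (compounds tested at a single concentration somewhere between 10 and 100 µM)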; recombinant MKP-1, OMFP hydrolysis fluorescence; AID 374, 2006; hit rate 0.15% among 65,000;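 active = inhibition above about 50%, limit read from the data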;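 also: 0% = DMSO max control wells and 100% = wells with enzyme stopped by NaOH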
Target sequence (P28562 whole entry, looked up): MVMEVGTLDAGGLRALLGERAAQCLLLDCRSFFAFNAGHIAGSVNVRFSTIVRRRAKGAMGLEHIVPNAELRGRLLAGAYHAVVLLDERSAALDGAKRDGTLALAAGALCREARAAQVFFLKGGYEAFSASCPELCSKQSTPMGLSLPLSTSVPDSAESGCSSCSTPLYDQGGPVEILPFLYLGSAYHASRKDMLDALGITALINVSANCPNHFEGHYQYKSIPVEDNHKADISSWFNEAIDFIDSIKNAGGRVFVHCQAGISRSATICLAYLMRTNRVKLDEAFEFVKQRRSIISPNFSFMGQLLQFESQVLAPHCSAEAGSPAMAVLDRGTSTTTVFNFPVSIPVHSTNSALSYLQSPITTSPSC
HEK293 NFkB inh: inhibitors of PMA/ionomycin-induced NF-kB reporter, primary screen, antigen receptor NF-kB inhibitor project, cell-based, HEK-293 luciferase reporter, luminescence | HEK-293 NF-kB luciferase reporter | inhibition, % at 3 µM | hit rate 0.21% among 62,000;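 active = inhibition above the mean of all tested compounds plus 3 SD, cut at about 40% in these data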;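 also: 0% = stimulated DMSO wells and 100% = 10 µM reference inhibitor 5653914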
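Reagent: PMA plus ionomycin mix as NF-kB-activating stimulus. Assay system: NF-kB luciferase reporter HEK-293 cells. Technique: luminescence from luciferase substrate reagent. Incubation: 1 h compound pre-incubation, 16 h PMA/ionomycin at 37 °C. Benchmarks: DMSO only as uninhibited control, 10 µM reference inhibitor as full inhibition. Repeats: tested once.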
M1 agonist: M1 muscarinic receptor agonists, primary screen, CHO-M1 cells, Fluo-4 calcium, agonist mode; B-score at 10 µM; Muscarinic acetylcholine receptor M1; hit rate 3% among 64,000; Fluo-4 calcium fluorescence; active compounds read high; AID 626, 2007;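 active = fluorescence rise, raw or as B-score row- and column-corrected plate score, outside the 99.7% band of its plate's samples, either direction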
M1 antag: antagonists of rat M1 muscarinic receptor; Muscarinic acetylcholine receptor M1 (Rattus norvegicus), P08482; CHO-M1 cells, Fluo-4 calcium, ACh EC80 antagonist mode; active compounds read low; B-score at 10 µM; hit rate 3.4% among 64,000;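 active = calcium fluorescence response, raw or row-and-column corrected B-score, differing from the plate sample mean either way at a set confidence level, mostly lower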
Cdc25B block: inhibitors of Cdc25B phosphatase catalytic domain, primary screen, biochemical, OMFP fluorescence; hit rate 0.1% among 65,000; recombinant Cdc25B, OMFP fluorescence Ex485/Em525; inhibition, %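 (compounds tested at 10 µM final in the well)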; M-phase inducer phosphatase 2 (Homo sapiens), P30305; in the data active = inhibition above about 50%
Starred values were filed as active, the others as inactive; x = no result given. This is a sample that favours compounds with a hit; in the whole collection about 6.8% have one here.

SMILES	HER2 expr 66K	DUSP1 inh	HEK293 NFkB inh	M1 agonist	M1 antag	Cdc25B block
Clc1c(CSc2nc3ccccc3o2)nc2sccn12	x	-3.8	-26.3	-0.467	0.466	-8.4
Cn1nc(C(=O)Nc2c(-c3ccccc3)nc3sccn23)c2ccccc2c1=O	1.1*	-2.3	14.5	0.39	1.06	-7.8
Cc1nc(NC2=NCN(Cc3ccccc3)CN2)nc2ccccc12	89.9	16.1	9.6	4.55*	0.697	-4.6
Cc1sc2nc(CN(C(=O)c3cccs3)C3CCCC3)[nH]c(=O)c2c1C	99.5	-17.9	12.2	0.661	1.95*	1.9
CCOc1ccc(NC(=O)C/C(N)=N/O)cc1	-21.1*	-8.5	9.5	0.233	-0.474	-7.7
CCOC(=O)c1cc2c(=O)n3cccc(C)c3nc2n(CC2CCCO2)c1=NC(C)=O (configuration not stated)	99.2	-12.2	22.2	0.62	-0.469	-2.9
Cc1ccc(S(=O)(=O)Cc2ccc(C(=O)N3CCN(c4ccc(F)cc4)CC3)o2)cc1	38.5	14.1	1.4	0.573	-0.0121	-10.5
CCCOc1ccccc1C1CC(=O)Nc2cc3c(cc21)OCCO3 (configuration not stated)	41.6	6.6	46.9*	-0.702	-0.0798	0.8
CCOC(=O)c1cnn(-c2cc(C)c3cc(C)cc(C)c3n2)c1N	78.5	4.0	9.0	0.238	0.405	1.0
C=CCOc1ccccc1/C=c1\sc2nc(-c3oc4ccccc4c3C)nn2c1=O	84.7	15.9	6.7	5.16*	-0.283	-1.9
CCOC(=O)/C=C1\SCC(=O)N1CC(=O)NC1CCCCC1	104.2	3.4	7.5	0.627	0.409	-4.4
Cc1cc(-c2ccccc2)nc(=O)[nH]1	-17.6*	2.5	-1.9	1.3	-0.031	-2.6
COC(=O)CCC(=O)Oc1ccc(OC(=O)CCC(=O)OC)cc1	78.7	56.2*	x	-1.33	0.0269	59.4*
O=C(COC(=O)Cn1cnc2ccccc21)NCCC1=CCCCC1	82.5	-0.8	10.1	0.321	-0.126	-3.3
Cn1c(C(C#N)C(=O)c2ccco2)nc2ccccc21 (configuration not stated)	-11.7*	-17.7	-15.2	-0.251	-0.879	3.0
N#Cc1cccc(-c2cn(S(=O)(=O)c3ccc(Cl)cc3)nc2N)c1	107.7	-3.0	7.6	-1.43	1.19	-12.7
O=C(Cc1cccs1)Nc1nc2c(s1)CCCC2	108.9	1.8	45.7*	-0.414	-0.566	-2.0
COc1ccc(CCNc2oc(COc3ccccc3F)nc2C#N)cc1	-29.9*	-3.4	14.7	-0.412	-1.93	7.7
Cc1nc(NC2=NCN(Cc3ccco3)CN2)nc2ccccc12	87.2	16.5	17.2	-0.0551	-2.91*	-1.4
CCCc1cc(=O)n2[nH]c(C)cc2n1	131.5	5.1	11.6	-0.195	-1.84	14.1
CSc1nc(C)cc(OCC#N)n1	106.6	-12.6	22.4	0.647	0.0423	-10.6
CCOC(=O)c1cc2c(=O)n3ccccc3nc2n(CCCOC)c1=NC(C)=O	77.0	-1.8	9.6	-0.179	0.143	-14.1
O=C(CCN1CCc2ccccc21)c1ccc2c(c1)OCCO2	94.0	-14.1	x	-0.937	0.146	12.0
CCCn1c(NC(=O)c2ccco2)nc2ccccc21	0.7*	4.7	2.6	-1.19	-0.0117	3.5
CC(NC(=O)c1cc2c(=O)n(C)c3ccccc3c2n1C)c1ccc2c(c1)OCCO2 (configuration not stated)	65.8	16.1	-7.4	4.41*	-0.591	7.5
